Data from ChEMBL document CHEMBL5653631, “A Potent and Selective ULK1 Inhibitor Suppresses Autophagy and Sensitizes Cancer Cells to Nutrient Stress” (iScience, 2018).

Tests used:
[1] = target: Fibroblast growth factor receptor 1 (Homo sapiens) (UniProt P11362); test: Inhibition of human recombinant FGFR1 at 500 nM related to control ULK1
[2] = target: T1, Ephrin type-A receptor 1 (Homo sapiens) (UniProt P21709); test: Inhibition of human recombinant EphA1 at 15 nM in presence of ATP by radiometric assay relative to control
T1 sequence (whole entry): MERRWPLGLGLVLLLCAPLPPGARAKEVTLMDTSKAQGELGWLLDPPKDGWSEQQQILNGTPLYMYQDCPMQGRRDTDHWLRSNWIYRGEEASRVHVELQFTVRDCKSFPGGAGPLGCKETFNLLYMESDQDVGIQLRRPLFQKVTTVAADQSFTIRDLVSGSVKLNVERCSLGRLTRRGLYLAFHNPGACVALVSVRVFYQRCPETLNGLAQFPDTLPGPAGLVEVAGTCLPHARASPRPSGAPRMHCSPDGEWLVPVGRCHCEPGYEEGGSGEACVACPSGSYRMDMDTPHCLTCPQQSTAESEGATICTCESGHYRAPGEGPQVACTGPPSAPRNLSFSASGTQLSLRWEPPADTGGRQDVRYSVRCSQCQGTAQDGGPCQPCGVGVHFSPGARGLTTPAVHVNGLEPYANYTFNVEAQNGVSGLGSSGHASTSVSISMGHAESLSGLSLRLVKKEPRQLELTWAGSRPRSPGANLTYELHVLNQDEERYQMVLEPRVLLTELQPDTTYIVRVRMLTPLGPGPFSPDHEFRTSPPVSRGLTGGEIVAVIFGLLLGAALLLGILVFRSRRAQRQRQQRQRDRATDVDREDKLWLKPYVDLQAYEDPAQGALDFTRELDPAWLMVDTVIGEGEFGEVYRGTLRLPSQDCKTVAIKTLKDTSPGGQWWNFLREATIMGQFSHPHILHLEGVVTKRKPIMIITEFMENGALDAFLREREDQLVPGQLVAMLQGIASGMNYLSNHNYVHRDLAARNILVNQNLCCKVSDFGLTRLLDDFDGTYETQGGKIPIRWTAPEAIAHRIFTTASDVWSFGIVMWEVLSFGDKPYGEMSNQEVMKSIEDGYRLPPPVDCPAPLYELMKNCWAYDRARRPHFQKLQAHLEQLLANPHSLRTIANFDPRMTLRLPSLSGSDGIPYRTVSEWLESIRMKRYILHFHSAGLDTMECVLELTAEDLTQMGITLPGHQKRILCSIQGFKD

[3] = target: T2, Myosin-IIIb (Homo sapiens) (UniProt Q8WXR4); test: Inhibition of human recombinant MYO3B at 40 nM in presence of ATP by radiometric assay relative to control
T2 sequence (whole entry): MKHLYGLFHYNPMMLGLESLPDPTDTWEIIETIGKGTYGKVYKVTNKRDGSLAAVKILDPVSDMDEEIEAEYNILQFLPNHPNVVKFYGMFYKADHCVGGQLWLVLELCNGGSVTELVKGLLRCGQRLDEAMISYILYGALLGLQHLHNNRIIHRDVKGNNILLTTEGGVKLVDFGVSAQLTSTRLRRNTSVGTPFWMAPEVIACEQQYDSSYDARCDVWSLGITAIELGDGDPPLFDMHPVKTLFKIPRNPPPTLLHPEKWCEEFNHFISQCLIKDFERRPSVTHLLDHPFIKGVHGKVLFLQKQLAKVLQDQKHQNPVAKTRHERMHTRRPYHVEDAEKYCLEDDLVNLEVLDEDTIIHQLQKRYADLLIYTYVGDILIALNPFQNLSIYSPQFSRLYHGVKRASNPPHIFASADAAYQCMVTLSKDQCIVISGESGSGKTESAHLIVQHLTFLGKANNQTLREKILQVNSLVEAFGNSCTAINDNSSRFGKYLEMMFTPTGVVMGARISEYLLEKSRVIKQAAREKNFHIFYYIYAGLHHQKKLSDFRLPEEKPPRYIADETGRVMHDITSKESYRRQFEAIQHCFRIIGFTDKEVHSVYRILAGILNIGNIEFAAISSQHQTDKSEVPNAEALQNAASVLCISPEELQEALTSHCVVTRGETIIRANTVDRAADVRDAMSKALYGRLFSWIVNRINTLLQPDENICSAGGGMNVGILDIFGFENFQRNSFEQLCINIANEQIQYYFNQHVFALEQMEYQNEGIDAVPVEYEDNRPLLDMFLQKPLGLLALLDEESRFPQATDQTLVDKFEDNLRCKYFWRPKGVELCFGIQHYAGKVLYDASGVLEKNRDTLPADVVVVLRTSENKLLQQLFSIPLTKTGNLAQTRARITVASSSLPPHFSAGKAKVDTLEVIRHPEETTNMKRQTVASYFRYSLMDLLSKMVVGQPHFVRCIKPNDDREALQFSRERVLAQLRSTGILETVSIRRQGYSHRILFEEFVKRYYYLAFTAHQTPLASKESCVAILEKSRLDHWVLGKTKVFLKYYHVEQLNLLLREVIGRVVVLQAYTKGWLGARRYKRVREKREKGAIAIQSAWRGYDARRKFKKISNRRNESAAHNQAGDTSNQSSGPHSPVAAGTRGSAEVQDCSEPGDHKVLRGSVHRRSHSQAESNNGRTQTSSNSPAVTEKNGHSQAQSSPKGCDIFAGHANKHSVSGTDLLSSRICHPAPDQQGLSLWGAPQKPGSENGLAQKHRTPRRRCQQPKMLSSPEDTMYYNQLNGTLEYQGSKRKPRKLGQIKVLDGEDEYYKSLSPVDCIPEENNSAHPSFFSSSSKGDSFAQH

[4] = target: Protein kinase C beta type (Homo sapiens) (UniProt P05771); test: Inhibition of human recombinant PKCb at 40 nM in presence of ATP by radiometric assay relative to control
[5] = target: ALK tyrosine kinase receptor (Homo sapiens) (UniProt Q9UM73); test: Inhibition of human recombinant ALK at 40 nM related to control ULK1
In short: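 Radiometric activity assays in a panel of 327 human recombinant kinases, each run in duplicate at one inhibitor concentration. Activity remaining is expressed as percent of vehicle control, and percent inhibition is calculated as 100% minus percent activity remaining.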

Chain of Fibroblast growth factor receptor 1 (Homo sapiens) (P11362 22-822 limits assumed): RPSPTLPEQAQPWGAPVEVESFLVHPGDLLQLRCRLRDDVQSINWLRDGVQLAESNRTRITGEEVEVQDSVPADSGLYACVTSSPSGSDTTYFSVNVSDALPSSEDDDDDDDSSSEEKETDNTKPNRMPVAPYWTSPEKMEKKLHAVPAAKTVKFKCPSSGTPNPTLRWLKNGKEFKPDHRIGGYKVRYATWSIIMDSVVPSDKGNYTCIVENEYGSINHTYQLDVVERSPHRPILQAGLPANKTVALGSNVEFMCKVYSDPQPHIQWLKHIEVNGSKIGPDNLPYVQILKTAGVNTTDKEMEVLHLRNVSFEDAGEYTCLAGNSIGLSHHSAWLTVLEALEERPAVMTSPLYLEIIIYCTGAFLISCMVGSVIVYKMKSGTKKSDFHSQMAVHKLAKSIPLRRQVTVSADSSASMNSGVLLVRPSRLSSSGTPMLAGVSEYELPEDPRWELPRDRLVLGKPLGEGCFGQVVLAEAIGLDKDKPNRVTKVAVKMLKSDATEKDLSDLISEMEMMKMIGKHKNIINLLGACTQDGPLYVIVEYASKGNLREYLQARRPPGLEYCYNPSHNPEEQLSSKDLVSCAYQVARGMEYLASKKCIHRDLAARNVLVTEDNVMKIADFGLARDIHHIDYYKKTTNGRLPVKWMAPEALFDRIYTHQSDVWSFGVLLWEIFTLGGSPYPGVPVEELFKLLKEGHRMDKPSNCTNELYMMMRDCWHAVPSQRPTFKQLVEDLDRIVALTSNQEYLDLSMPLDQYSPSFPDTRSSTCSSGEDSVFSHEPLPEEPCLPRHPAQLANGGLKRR
Chain of Protein kinase C beta type (Homo sapiens) (P05771 2-671 limits assumed): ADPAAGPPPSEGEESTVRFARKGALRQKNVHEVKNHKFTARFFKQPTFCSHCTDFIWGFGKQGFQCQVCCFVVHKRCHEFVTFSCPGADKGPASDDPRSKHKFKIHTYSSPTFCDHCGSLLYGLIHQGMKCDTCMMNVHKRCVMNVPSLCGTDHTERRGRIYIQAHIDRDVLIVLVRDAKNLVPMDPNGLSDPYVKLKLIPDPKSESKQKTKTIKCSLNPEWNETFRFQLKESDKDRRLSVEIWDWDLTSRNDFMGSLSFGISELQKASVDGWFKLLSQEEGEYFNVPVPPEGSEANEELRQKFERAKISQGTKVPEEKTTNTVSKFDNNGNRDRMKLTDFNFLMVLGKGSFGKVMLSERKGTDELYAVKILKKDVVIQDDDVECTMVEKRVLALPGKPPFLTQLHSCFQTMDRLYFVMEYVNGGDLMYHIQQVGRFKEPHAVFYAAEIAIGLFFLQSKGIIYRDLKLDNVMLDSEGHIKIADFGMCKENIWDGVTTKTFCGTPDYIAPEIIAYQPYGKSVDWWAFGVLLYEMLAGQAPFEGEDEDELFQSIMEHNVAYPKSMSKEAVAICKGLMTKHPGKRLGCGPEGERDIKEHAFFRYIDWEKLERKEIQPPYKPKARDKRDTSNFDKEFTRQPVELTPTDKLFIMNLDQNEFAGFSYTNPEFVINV
Chain of ALK tyrosine kinase receptor (Homo sapiens) (Q9UM73 19-1620 limits assumed): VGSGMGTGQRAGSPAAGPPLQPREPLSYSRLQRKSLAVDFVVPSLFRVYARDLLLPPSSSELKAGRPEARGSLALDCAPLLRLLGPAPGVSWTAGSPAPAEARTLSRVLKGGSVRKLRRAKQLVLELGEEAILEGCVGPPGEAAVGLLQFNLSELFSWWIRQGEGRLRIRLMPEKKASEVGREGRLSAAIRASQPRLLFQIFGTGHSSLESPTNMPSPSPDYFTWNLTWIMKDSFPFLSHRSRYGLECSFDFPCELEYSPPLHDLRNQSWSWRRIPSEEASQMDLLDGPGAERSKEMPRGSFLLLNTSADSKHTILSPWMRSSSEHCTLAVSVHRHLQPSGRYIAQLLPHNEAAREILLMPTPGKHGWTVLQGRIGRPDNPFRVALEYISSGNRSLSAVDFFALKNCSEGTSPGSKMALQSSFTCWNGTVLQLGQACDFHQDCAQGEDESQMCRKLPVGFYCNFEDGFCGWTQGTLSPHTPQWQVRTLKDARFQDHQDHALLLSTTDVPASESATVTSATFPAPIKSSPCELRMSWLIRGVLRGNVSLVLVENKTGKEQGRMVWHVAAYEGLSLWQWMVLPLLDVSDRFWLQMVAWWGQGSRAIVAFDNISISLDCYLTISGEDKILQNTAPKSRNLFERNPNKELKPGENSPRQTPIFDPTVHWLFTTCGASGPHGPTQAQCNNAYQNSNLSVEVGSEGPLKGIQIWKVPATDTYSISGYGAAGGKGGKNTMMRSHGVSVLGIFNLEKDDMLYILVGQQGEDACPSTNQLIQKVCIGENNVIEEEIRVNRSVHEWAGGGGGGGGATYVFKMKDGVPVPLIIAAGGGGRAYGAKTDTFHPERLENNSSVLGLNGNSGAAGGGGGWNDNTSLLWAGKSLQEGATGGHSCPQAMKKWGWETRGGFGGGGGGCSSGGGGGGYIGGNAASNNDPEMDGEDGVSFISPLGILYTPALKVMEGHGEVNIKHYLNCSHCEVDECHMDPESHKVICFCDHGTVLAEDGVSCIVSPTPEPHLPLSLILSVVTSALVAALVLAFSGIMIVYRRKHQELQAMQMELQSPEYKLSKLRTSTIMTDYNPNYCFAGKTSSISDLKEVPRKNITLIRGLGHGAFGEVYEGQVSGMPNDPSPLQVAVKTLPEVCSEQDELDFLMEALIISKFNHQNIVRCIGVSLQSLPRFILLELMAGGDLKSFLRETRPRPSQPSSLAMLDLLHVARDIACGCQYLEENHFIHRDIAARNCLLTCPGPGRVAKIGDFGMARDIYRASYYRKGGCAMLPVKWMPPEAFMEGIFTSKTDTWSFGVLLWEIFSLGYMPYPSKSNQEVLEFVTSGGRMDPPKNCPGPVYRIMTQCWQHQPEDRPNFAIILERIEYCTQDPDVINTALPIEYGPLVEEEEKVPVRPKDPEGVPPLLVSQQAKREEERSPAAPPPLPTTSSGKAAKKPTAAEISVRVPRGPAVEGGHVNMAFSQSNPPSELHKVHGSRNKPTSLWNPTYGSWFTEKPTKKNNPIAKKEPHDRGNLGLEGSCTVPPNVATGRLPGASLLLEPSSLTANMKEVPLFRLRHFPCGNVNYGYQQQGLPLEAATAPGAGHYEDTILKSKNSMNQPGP

CNC(=O)c1ccccc1Oc1nc(Nc2cc(OC)c(OC)c(OC)c2)ncc1Br
fold change (FC) [1]: 0.47

CC(C)[C@H](NC(=O)c1cc(-c2cnn3cc(-c4ccc(OCCN5CCCCC5)cc4)cnc23)cs1)C(F)(F)F
inhibition [2]: 0%

O=C(N[C@@H](C1CC1)C(F)(F)F)c1cc(-c2cnn3cc(-c4ccc(F)cc4)cnc23)cs1
inhibition [3]: 0% | inhibition [4]: 3% | fold change (FC) [5]: 0
